Laboratory results reported in article PMC10376460 (European Journal of Endocrinology, 2023).
Values joined by “and” are separate entries in the source; they are usually repeats but may differ in a detail not shown here. Equal values may be shown once. “Also recorded” adds a separate entry of the source.

Legend:
[1] = target: T1, human AKR1C3 (Homo sapiens, UniProt P42330); test: Biochemical enzyme assay: coumberol formation from coumberone; settings: read-out: IC50, inhibition of human AKR1C3 activity; coumberone 0.3 µmol/L (Km)
T1 sequence (P42330 1-323): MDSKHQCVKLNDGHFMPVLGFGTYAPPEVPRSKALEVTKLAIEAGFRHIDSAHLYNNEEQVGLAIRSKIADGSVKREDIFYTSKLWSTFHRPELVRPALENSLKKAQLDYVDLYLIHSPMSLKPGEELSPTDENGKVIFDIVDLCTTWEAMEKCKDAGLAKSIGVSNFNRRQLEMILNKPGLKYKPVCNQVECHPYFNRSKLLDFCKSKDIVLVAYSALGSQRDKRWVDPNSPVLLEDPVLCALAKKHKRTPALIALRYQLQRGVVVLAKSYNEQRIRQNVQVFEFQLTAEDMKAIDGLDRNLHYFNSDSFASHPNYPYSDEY

[2] = tested on: postmenopausal women; test: Steroid assay; assay type: in vivo, human; settings: 30 mg QD to 60 mg BID for 14 days
Procedure, shortened: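 Postmenopausal women received test compound QD or BID, or placebo, for 14 days with 5-day follow-up. A commercial validated multiplex LC-MS/MS kit quantified 17 serum steroids at 0-48 h after dosing on day −1, day 1 and day 14, plus predose samples. Fold change was the ratio to the last pre-dose value of the period. Values below LLOQ were excluded.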

[3] = tested on: premenopausal women; test: Steroid assay; assay type: in vivo, human
Procedure, shortened: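 Premenopausal women, pretreatment cycle versus 28-day treatment with 60 mg QD or BID. A validated multiplex LC-MS/MS kit measured 17 serum steroids at 3- to 4-day visits, E3G-triggered visits, first bleeding days and end of treatment. LH-peak-adjusted AUCs were taken from day −5 to +10 per cycle. Cycles were compared with 90% CI and Bonferroni–Holm-adjusted P values, and values below LLOQ were excluded.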

[4] = tested on: premenopausal women; test: Ovarian function assessment; assay type: in vivo, human; settings: 60 mg QD or BID 28 d
Procedure, shortened: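 Open-label, intraindividual comparison in 18 premenopausal women: a pretreatment cycle, then oral test compound 60 mg QD or BID for 28 days. Assessments were transvaginal ultrasound (follicle diameter, endometrial thickness), Hoogland scoring of ovarian activity, and a bleeding pattern from daily self-rated maximum bleeding intensity. FSH and LH were sampled at 3- to 4-day visits, with extra visits on urinary E3G rises.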

[5] = tested on: healthy premenopausal and postmenopausal women; test: Eicosanoid; assay type: in vivo, human; settings: systemic measurements
Procedure, shortened: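 Plasma from postmenopausal (part A) and premenopausal (part B) women on the test compound. Eicosanoids, including prostaglandins, and polyunsaturated fatty acids were measured together by a published LC-MS/MS method. Part B sampling was at 3- to 4-day visits.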

[6] = Plasma pharmacokinetics, part A; assay type: in vivo, human
Procedure, shortened: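 Postmenopausal women, randomized, double-blind, placebo-controlled (7 active, 2 placebo per step). A single dose was given, then after a 14-28 day washout 3, 30 or 90 mg QD or 60 mg BID for 14 days. Plasma parent and metabolite M-7 were sampled predose to 336 h, plus periodic predose troughs. Noncompartmental parameters, accumulation and linearity indices were derived, and steady state was judged from mean Ctrough.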

[7] = Plasma pharmacokinetics, part B; assay type: in vivo, human; settings: premenopausal women
Procedure, shortened: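 Premenopausal women received open-label oral test compound 60 mg QD or BID for 28 days. Plasma parent and metabolite M-7 concentrations were measured. Standard noncompartmental multiple-dose PK parameters were calculated from concentration-time data.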

[8] = tested on: postmenopausal women; test: Safety assessments; assay type: in vivo, human
Procedure, shortened: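 Safety covered adverse event reports, vital signs, ECGs, hematology, serum chemistry including liver function tests (transaminases, alkaline phosphatase) and urinalysis. Total serum bilirubin was followed during and after dosing against an ULN of 1.23 mg/dL. Placebo recipients were pooled, with descriptive statistics.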

[9] = tested on: AKR1C1; settings: concentrations up to 10 µM; cited from earlier work
[10] = tested on: AKR1C2; settings: concentrations up to 10 µM; cited from earlier work
[11] = tested on: AKR1C4; settings: concentrations up to 10 µM; cited from earlier work
[12] = tested on: organic anion transporting polypeptide (OATP) 1B1/3 transporters; settings: in vitro; cited from earlier work
[13] = tested on: premenopausal women with endometriosis; settings: phase 2 study; cited from earlier work
[14] = LH-peak-adjusted AUC, 60 mg once or twice daily 28 d
[15] = serum, LH-peak-adjusted (day −5 to +10), 60 mg once or twice daily 28 d
[16] = treatment vs pretreatment cycle, 60 mg once or twice daily 28 d

IC50 [1]: 1.4 nM
RAAUC (accumulation ratio) ([6]; 60 mg BID, geometric mean/%CV): 2.32
time until PK steady-state conditions were reached (mean Ctrough) ([6]; all dose groups): 4 to 8 days
multiple-dose PK parameters compared with postmenopausal women [7]: Largely similar
Compound: CN(CCC(=O)O)C(=O)c1ccc2c(c1)CC[C@@H]1[C@@H]2CC[C@]2(C)C(c3cncc(F)c3)=CC[C@@H]12 [BAY1128688]
serum concentrations of androsterone [2]: increased in a dose-dependent manner
changes in serum E2 (17β-estradiol) concentrations ([3]; 60 mg QD or BID 28 d): no concomitant changes; also recorded: no systematic changes
changes in serum progesterone concentrations ([3]; 60 mg QD or BID 28 d): no concomitant changes; also recorded: no systematic changes
serum testosterone, treatment cycle vs pretreatment cycle ([3]; 60 mg QD or BID 28 d): slightly decrease
11-Deoxycorticosterone: X-fold change from baseline, mean [3, 14]: 0.88
11-Deoxycorticosterone: X-fold change from baseline, median [3, 14]: 0.87
11-Deoxycortisol: X-fold change from baseline, mean [3, 14]: 0.85
11-Deoxycortisol: X-fold change from baseline, median [3, 14]: 0.79
17alpha-Hydroxyprogesterone: X-fold change from baseline, mean [3, 14]: 0.88
17alpha-Hydroxyprogesterone: X-fold change from baseline, median [3, 14]: 0.87
Aldosterone: X-fold change from baseline, mean [3, 14]: 1.05
Aldosterone: X-fold change from baseline, median [3, 14]: 0.94
Androstenedione: X-fold change from baseline, mean [3, 14]: 0.99
Androstenedione: X-fold change from baseline, median [3, 14]: 0.98
Androsterone: X-fold change from baseline, mean [3, 14]: 2.95
Androsterone: X-fold change from baseline, median [3, 14]: 2.42
Corticosterone: X-fold change from baseline, mean [3, 14]: 0.98
Corticosterone: X-fold change from baseline, median [3, 14]: 0.95
Cortisol: X-fold change from baseline, mean [3, 14]: 0.95
Cortisol: X-fold change from baseline, median [3, 14]: 0.92
Cortisone: X-fold change from baseline, mean [3, 14]: 0.94
Cortisone: X-fold change from baseline, median [3, 14]: 0.92
Dehydroepiandrosterone sulfate: X-fold change from baseline, mean [3, 14]: 1.11
Dehydroepiandrosterone sulfate: X-fold change from baseline, median [3, 14]: 1.12
Dehydroepiandrosterone: X-fold change from baseline, mean [3, 14]: 0.83
Dehydroepiandrosterone: X-fold change from baseline, median [3, 14]: 0.78
Dihydrotestosterone: X-fold change from baseline, mean [3, 14]: 1.52
Dihydrotestosterone: X-fold change from baseline, median [3, 14]: 1.53
Estradiol: X-fold change from baseline, mean [3, 14]: 1.06
Estradiol: X-fold change from baseline, median [3, 14]: 1.12
Estrone: X-fold change from baseline, mean [3, 14]: 1.05
Estrone: X-fold change from baseline, median [3, 14]: 1.08
Etiocholanolone: X-fold change from baseline, mean [3, 14]: 1.96
Etiocholanolone: X-fold change from baseline, median [3, 14]: 1.70
Progesterone: X-fold change from baseline, mean [3, 14]: 0.84
Progesterone: X-fold change from baseline, median [3, 14]: 0.90
Testosterone: X-fold change from baseline, mean [3, 14]: 0.86
Testosterone: X-fold change from baseline, median [3, 14]: 0.87
11-Deoxycorticosterone: Treatment period AUC [3, 15]: 1.61 nmol/day
11-Deoxycortisol: Treatment period AUC [3, 15]: 4.84 nmol/day
17alpha-Hydroxyprogesterone: Treatment period AUC [3, 15]: 42.5 nmol/day
Aldosterone: Treatment period AUC [3, 15]: 3.17 nmol/day
Androstenedione: Treatment period AUC [3, 15]: 51.1 nmol/day
Androsterone: Treatment period AUC [3, 15]: 20.6 nmol/day
Corticosterone: Treatment period AUC [3, 15]: 90.6 nmol/day
Cortisol: Treatment period AUC [3, 15]: 4102 nmol/day
Cortisone: Treatment period AUC [3, 15]: 859 nmol/day
Dehydroepiandrosterone sulfate: Treatment period AUC [3, 15]: 69 510 nmol/d
Dehydroepiandrosterone: Treatment period AUC [3, 15]: 130 nmol/day
Dihydrotestosterone: Treatment period AUC [3, 15]: 10.2 nmol/day
Estradiol: Treatment period AUC [3, 15]: 7.29 nmol/day
Estrone: Treatment period AUC [3, 15]: 4.02 nmol/day
Etiocholanolone: Treatment period AUC [3, 15]: 7.01 nmol/day
Progesterone: Treatment period AUC [3, 15]: 213 nmol/day
Testosterone: Treatment period AUC [3, 15]: 9.45 nmol/day
androsterone on-treatment value, maximum ([3]; serum, 60 mg QD or BID): 6.36 nmol/L
11-Deoxycorticosterone: AUC difference (mixed linear model) [3, 16]: -0.308 nmol/day
11-Deoxycortisol: AUC difference (mixed linear model) [3, 16]: -0.953 nmol/day
17alpha-Hydroxyprogesterone: AUC difference (mixed linear model) [3, 16]: -5.20 nmol/day
Aldosterone: AUC difference (mixed linear model) [3, 16]: 0.0041 nmol/day
Androstenedione: AUC difference (mixed linear model) [3, 16]: -0.312 nmol/day
Androsterone: AUC difference (mixed linear model) [3, 16]: 13.5 nmol/day
Corticosterone: AUC difference (mixed linear model) [3, 16]: -17.7 nmol/day
Cortisol: AUC difference (mixed linear model) [3, 16]: -407 nmol/day
Cortisone: AUC difference (mixed linear model) [3, 16]: -55.6 nmol/day
Dehydroepiandrosterone sulfate: AUC difference (mixed linear model) [3, 16]: 9524 nmol/day
Dehydroepiandrosterone: AUC difference (mixed linear model) [3, 16]: -23.3 nmol/day
Dihydrotestosterone: AUC difference (mixed linear model) [3, 16]: 3.49 nmol/day
Estradiol: AUC difference (mixed linear model) [3, 16]: 0.343 nmol/day
Estrone: AUC difference (mixed linear model) [3, 16]: 0.139 nmol/day
Etiocholanolone: AUC difference (mixed linear model) [3, 16]: 3.47 nmol/day
Progesterone: AUC difference (mixed linear model) [3, 16]: -50.6 nmol/day
Testosterone: AUC difference (mixed linear model) [3, 16]: -1.43 nmol/day
menstrual cyclicity and ovarian function [4]: not altered
participants with Hoogland score of 6 (normal ovulation) in treatment cycle [4]: 14 of 18 and 14/18
impact on prostaglandins investigated [5]: no obvious impact
individual maximum increase in total serum bilirubin, fold ULN ([8]; 60 mg BID, day 13): around 1.2 fold ULN
individual maximum increase in total serum bilirubin, fold ULN ([8]; 90 mg QD, day 6): around 2.3 fold ULN
overall safety and tolerability ([8]; 2 or 4 weeks of treatment, healthy female participants): safe and well tolerated
increases in serum bilirubin, fold above the ULN ([8]; all participants except two): below 1.50 fold
changes in liver enzymes (transaminases; alkaline phosphatase) ([8]; any of the participants, parts A and B): no concomitant changes
inhibition of AKR1C1 [9]: no inhibition
inhibition of AKR1C2 [10]: no inhibition
inhibition of AKR1C4 [11]: no inhibition
inhibition of OATP 1B1/3 transporters [12]: inhibitor
finding that terminated development [13]: hepatotoxicity
